ChEMBL document CHEMBL2034950, “Sphingolipid analogues inhibit development of malaria parasites” (ACS Med Chem Lett, 2012)
Calls of active or inactive are those of the source. The rule behind the calls is not given here.

Experiments:
Plasmodium falciparum [1] = assay: Antimalarial activity against chloroquine-resistant Plasmodium falciparum W2 infected in O-positive human RBC assessed as [3H]-hypoxanthine incorporation after 48 hrs by scintillation counting in presence of BSA; type: functional, organism-based
Plasmodium falciparum [2] = assay: Antimalarial activity against chloroquine-sensitive Plasmodium falciparum D6 infected in O-positive human RBC assessed as [3H]-hypoxanthine incorporation after 48 hrs by scintillation counting in presence of BSA; type: functional, organism-based
Plasmodium falciparum [3] = assay: Antimalarial activity against chloroquine-resistant Plasmodium falciparum W2 infected in O-positive human RBC assessed as [3H]-hypoxanthine incorporation after 48 hrs by scintillation counting; type: functional, organism-based
In short: (§1)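 Growth inhibition in vitro by [3H]-hypoxanthine uptake in parasitized RBCs; dose-response runs to derive IC50.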

[4] = Cytotoxicity against human HFF1 cells at 50 uM after 72 hrs by SRB assay; type: cell-based; settings: hff-1, 72 h
In short: (§2)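 Human foreskin fibroblasts (HFF-1) were seeded at 20,000 cells per plate, incubated with compound at 10 or 50 μM for 72 h, and read by sulforhodamine B assay.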

[5] = Cytotoxicity against human HFF1 cells at 10 uM after 72 hrs by SRB assay; type: cell-based; settings: hff-1, 72 h; in short: as §2
Plasmodium knowlesi = assay: Antimalarial activity against Plasmodium knowlesi infected in rhesus monkey RBC assessed as [3H]-hypoxanthine incorporation after 12 hrs by scintillation counting; type: functional, organism-based
In short: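 Dose-response assay of in vitro parasite growth and replication in red blood cells, read as [³H]-hypoxanthine uptake. IC50 values were derived, with the error given as standard deviation.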

Plasmodium falciparum [6] = assay: Antimalarial activity against chloroquine-sensitive Plasmodium falciparum D6 infected in O-positive human RBC assessed as [3H]-hypoxanthine incorporation after 48 hrs by scintillation counting; type: functional, organism-based; in short: as §1
[7] = Half life in mouse plasma at 30 mg/kg, po QD; type: ADME, organism-based; design: dose 30 mg/kg, route oral
In short: (§3)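 Mice were dosed orally once daily at 30 mg/kg for five days. Drug levels were followed over time in plasma and in red blood cells on day 1 and on day 5 of dosing.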

[8] = AUC (0 to infinity) in mouse plasma at 30 mg/kg, po QD; type: ADME, organism-based; design: time infinity, dose 30 mg/kg, route oral; in short: as §3
[9] = Ratio of drug uptake in mouse RBC to mouse plasma at 30 mg/kg, po QD; type: ADME, organism-based; design: dose 30 mg/kg, route oral; settings: red blood cells (RBC) / plasma; in short: as §3
[10] = Apparent volume of distribution during terminal phase in mouse RBC at 30 mg/kg, po QD; type: ADME, organism-based, Erythrocyte; design: dose 30 mg/kg, route oral; settings: red blood cells (RBC), read-out: Vz/F; in short: as §3
[11] = Cmax in mouse RBC at 30 mg/kg, po QD; type: ADME, organism-based, Erythrocyte; design: dose 30 mg/kg, route oral; settings: red blood cells (RBC); in short: as §3
[12] = Half life in mouse RBC at 30 mg/kg, po QD; type: ADME, organism-based, Erythrocyte; design: dose 30 mg/kg, route oral; settings: red blood cells (RBC); in short: as §3
Plasma = assay: Apparent volume of distribution during terminal phase in mouse plasma at 30 mg/kg, po QD; type: ADME, organism-based; design: dose 30 mg/kg, route oral; settings: in vivo; in short: as §3
[13] = Tmax in mouse plasma at 30 mg/kg, po QD; type: ADME, organism-based; design: dose 30 mg/kg, route oral; in short: as §3
[14] = AUC (0 to infinity) in mouse RBC at 30 mg/kg, po QD; type: ADME, organism-based, Erythrocyte; design: time infinity, dose 30 mg/kg, route oral; settings: red blood cells (RBC); in short: as §3
[15] = Cmax in mouse plasma at 30 mg/kg, po QD; type: ADME, organism-based; design: dose 30 mg/kg, route oral; in short: as §3
Plasmodium falciparum [16] = assay: Antimalarial activity against chloroquine-resistant Plasmodium falciparum W2 infected in O-positive human RBC assessed as trophozoite-stage parasites at 546.94 ng/mL after 48 hrs by Giemsa staining-based microscopic analysis (reference value: 4.2%); type: functional
Plasmodium falciparum [17] = assay: Antimalarial activity against chloroquine-resistant Plasmodium falciparum W2 infected in O-positive human RBC assessed as aberrant form of ring-stage parasites at 546.94 ng/mL after 28 to 48 hrs by Giemsa staining-based microscopic analysis; type: functional, organism-based
Plasmodium falciparum [18] = assay: Antimalarial activity against chloroquine-resistant Plasmodium falciparum W2 infected in O-positive human RBC assessed as aberrant form of trophozoite-stage parasites at 546.94 ng/mL after 28 to 48 hrs by Giemsa staining-based microscopic analysis; type: functional, organism-based
Plasmodium falciparum [19] = assay: Antimalarial activity against chloroquine-resistant Plasmodium falciparum W2 infected in O-positive human RBC assessed as schizont-stage parasites at 546.94 ng/mL after 48 hrs by Giemsa staining-based microscopic analysis (reference value: 8.05%); type: functional
Plasmodium falciparum [20] = assay: Antimalarial activity against chloroquine-resistant Plasmodium falciparum W2 infected in O-positive human RBC assessed as parasitemia at 546.94 ng/mL after 48 hrs by Giemsa staining-based microscopic analysis; type: functional
Plasmodium falciparum [21] = assay: Antimalarial activity against chloroquine-resistant Plasmodium falciparum W2 infected in O-positive human RBC assessed as ring-stage parasites at 546.94 ng/mL after 48 hrs by Giemsa staining-based microscopic analysis (reference value: 87.9%); type: functional

Row | Structure (SMILES) | IC50 (Plasmodium falciparum [1]) [µM] | IC50 (Plasmodium falciparum [2]) [µM] | Activity [4] | Activity [5] | IC50 (Plasmodium falciparum [3]) [µM] | IC50 (Plasmodium knowlesi) [µM] | IC50 (Plasmodium falciparum [6]) [µM] | other results
1 | CCCCCCCCCCCCC[C@@H](O)C[C@H](O)C(C)(C)N (racemic) | 7.4 | 4.1 |  |  |  |  |  | 
2 | CCCCCCCCCCCCCC(O)CC(=O)C(C)(C)N (racemic) | 2.6 | 2.5 |  |  |  |  |  | 
3 | CCCCCCCCCCCCCCCC(=O)N[C@@H](C)[C@@H](O)C[C@@H](O)CCCCCCCCCCCCC |  |  | Toxic | Non-toxic |  |  |  | Activity (Plasmodium falciparum [3]): inactive; Activity (Plasmodium knowlesi): inactive; Activity (Plasmodium falciparum [6]): inactive
4 | CCCCCCCCCCCCC[C@H](O)C[C@H](O)C(C)(C)NC (racemic) | 0.25 | 0.7 |  |  |  |  |  | 
5 | CCCCCCCCCCCCC[C@H](O)C[C@H](O)[C@@H]1CCCN1 |  |  | Toxic | Non-toxic | 4.4 | 6.3 | 9.7 | 
6 | CCCCCCCCCCCCC[C@H](O)C[C@H](O)[C@H](C)N(C)C |  |  | Toxic | Non-toxic | 4.4 | 6.8 | 7 | 
7 | O[C@@H](c1cc(C(F)(F)F)nc2c(C(F)(F)F)cccc12)[C@H]1CCCCN1 (relative stereo) [(S,R)-MEFLOQUINE] | 0.0004 |  |  |  |  | 0.04 |  | 
8 | CCCCCCCCCCCCC[C@H](O)C[C@@H](O)[C@H](C)N |  |  | Toxic | Non-toxic | 9.2 | 20.3 | 17.8 | 
9 | CCCCCCCCCCCCC[C@H](O)C[C@H](O)[C@H](C)NC(C)=O |  |  | Toxic | Non-toxic | 13.1 |  | 11.1 | Activity (Plasmodium knowlesi): inactive
10 | CCCCCCCCCCCCC[C@H](O)C[C@H](O)C(C)(C)N (racemic) | 4.7 | 5.2 |  |  |  |  |  | 
11 | CCCCCCCC(F)(F)CCCCC[C@H](O)C[C@H](O)[C@H](C)NC |  |  | Toxic | Non-toxic | 2.4 |  | 7.3 | 
12 | CCCCCCCCCCCCC[C@@H](O)C[C@H](O)[C@H](C)N |  |  | Toxic | Non-toxic | 8.2 | 17.6 | 12.7 | 
13 | CCCCCCCCCCCCCC(O)C/C(=N\O)C(C)(C)N (racemic) | 10 | 7.44 |  |  |  |  |  | 
14 | CCCCCCCCCCCCC[C@H](O)C[C@H](O)[C@H](C)N [ENIGMOL] | 9.2 | 5.3 | Toxic | Non-toxic | 7.4 | 10.5 | 12.6 | half-life [7]: 10.7 h; AUC(0-inf) [8]: 14.4 µM·h; Kp [9]: 3; Vd/F [10]: 25 L/kg; Cmax [11]: 3300 nM; half-life [12]: 8.9 h; Vz/F (Plasma): 4.4 L/kg; Tmax [13]: 2 h; AUC(0-inf) [14]: 50.7 µM·h; Cmax [15]: 1100 nM
15 | CCCCCCCCCCCCC[C@H](O)C[C@@H](O)[C@H](C)NC |  |  | Toxic | Non-toxic | 8.1 |  | 14.6 | 
16 | CCCCCCCC(F)(F)CCCCC[C@H](O)C[C@H](O)[C@H](C)N |  |  | Toxic | Non-toxic | 5.6 |  | 12.7 | 
17 | CCCCCCCCCCCCC[C@H](O)C[C@H](O)[C@H](C)NC | 0.9 | 1.7 | Toxic | Non-toxic | 1.6 | 1.7 | 4.7 | Activity (Plasmodium falciparum [16]): 39.2%; Activity (Plasmodium falciparum [17]): Active; Activity (Plasmodium falciparum [18]): Active; Activity (Plasmodium falciparum [19]): 18.9%; Activity (Plasmodium falciparum [20]): 1.3%; Activity (Plasmodium falciparum [21]): 41.9%
18 | CCCCCCCCCCCCC[C@@H](O)C[C@H](O)C1(N)CC1 (racemic) | 7.2 | 11.2 |  |  |  |  |  | 
19 | CCCCCCCCCCCCC[C@H](O)C[C@H](O)C1(N)CC1 (racemic) | 9.9 | 5.5 |  |  |  |  |  | 
